Molecules are shown by their SMILES.

The nature of test [1]: Ratio of IC50 values obtained from D3F-C10 and D3F cell lines. The class given is functional.
Test [2] can be described thus: Ratio of IC50 values obtained from Jurkat lines, (JLa /JLc). The class given is functional, Homo sapiens. A digest of the protocol:
(§1)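 Murine P388 leukemia, Lewis lung carcinoma (LL), and human Jurkat leukemia (JLC) cells, plus amsacrine- and doxorubicin-resistant Jurkat derivatives (JLA, JLD), were grown with drug. Seeding per well was 4.5×10^3 (P388), 10^3 (LL) and 3.75×10^3 (Jurkat). Exposure was 3 days (P388) or 4 days (others). Growth was read by [3H]TdR uptake (P388) or sulforhodamine assay. IC50 is the drug concentration (nM) halving cell number versus controls. Ratios are JLA/JLC and JLD/JLC IC50. Independent assays were run in duplicate.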

Test [3] deals with HCT-116. Kind of test: Inhibitory concentration required to reduce cell growth to 50% of control cultures in the HTC116 human cell line. The class given is functional.
Test [4] in a line: Inhibitory concentration required to reduce cell growth to 50% of control cultures in the NCI-ADR human cell line. The following applies: NCI/ADR-RES. The class given is functional.
For test [5], the system named is MOLT-4. Put plainly: Inhibitory concentration of the drug resulting in inhibition of cell growth to 50% of controls in MOLT-4 (human leukemia). The class given is functional, cell-based.
The subject of test [6] is CAKI-1. Put plainly: Inhibitory concentration required to reduce cell growth to 50% of control cultures in the CAK1 human cell line. The class given is functional.
In test [7] the test system is HT-29. Put plainly: Inhibitory concentration of the drug resulting in inhibition of cell growth to 50% of controls in HT-29 (human colon). The class given is functional, cell-based.
Test [8] deals with Lewis lung carcinoma cell line. Put plainly: Inhibitory concentration required to reduce cell number to 50% of control cultures in LL (Lewis lung carcinoma cell line). The class given is functional, cell-based. To be noted: Mus musculus. Summed up: as §1
Test [9] can be described thus: Ratio of IC50 values obtained from CHrC5 and AuxB1 cell lines. The class given is functional.
Test [10] deals with SK-OV-3. Put plainly: Inhibitory concentration required to reduce cell growth to 50% of control cultures in the SKOV3 human cell line. The class given is functional.
The test system of test [11] is D3F. Put plainly: Concentration of the drug to reduce cell number to 50% of controls in D3F cell line. The class given is functional, cell-based.
The test system of test [12] is Whole cell line panel. Put plainly: Average GI50 value for the drug over the whole cell line panel. The class given is functional.
A short description of test [13]: Ratio of IC50 values obtained from Jurkat lines, (JLd /JLc). The class given is functional, Homo sapiens. A digest of the protocol:
as §1

The subject of test [14] is HT-29. Put plainly: Inhibitory concentration required to reduce cell growth to 50% of control cultures in the HT-29 human cell line. The class given is functional.
The nature of test [15]: Concentration of the drug to reduce cell number to 50% of controls in AuxB1 cell line. The class given is functional, cell-based.
In test [16] the test system is MCF7. Kind of test: Inhibitory concentration required to reduce cell growth to 50% of control cultures in the MCF-7 human cell line. The class given is functional.
In test [17] the test system is U-937. Put plainly: Inhibitory concentration of the drug resulting in inhibition of cell growth to 50% of controls in U937 (human leukemia). The class given is functional, cell-based.
The nature of test [18]: Inhibitory concentration required to reduce cell number to 50% of control cultures in JLc(Jurkat human leukemia). The class given is functional. Summed up: as §1

By GI50 is commonly meant the concentration at which growth is held to half of that of the control. A word on the IC50: it is the concentration needed to halve the response being measured. Read a low IC50 as inhibition by little substance. In the case of `Cc1cccc2nc3cccc(C(=O)NCCCN(C)CCCNC(=O)c4cccc5nc6cccc(C)c6nc45)c3nc12`, the Ratio in test [1] is listed as 0.57; in test [2], 0.6; in test [9], 31.3; in [13], 0.6. For the same compound, the GI50 in [3] was below 10 nM; in test [4], 19 nM; in test [6], below 10 nM; in [10], 220 nM; in [12], 20 nM; in test [14] it was below 10 nM. For the same compound, the GI50 in test [16] is below 10 nM. Further, the IC50 in test [5] was 0.35 nM; in test [7] it was 1.5 nM; in test [8], 3.3 nM; in test [11], 2.9 nM; in test [15], 0.57 nM; in [17], 6.9 nM. The compound also showed an IC50 in [18] of 5.6 nM.

These data come from ChEMBL document CHEMBL1134642, “Dicationic bis(9-methylphenazine-1-carboxamides): relationships between biological activity and linker chain structure for a series of potent topoisomerase targeted anticancer drugs” (J Med Chem, 2001).
